Bioassay records from PubChem BioAssay.
NR2E3 ag-1 = agonists of human NR2E3 nuclear receptor | CHO-S Gal4-NCOR/VP16-NR2E3 two-hybrid, luciferase | inhibition of corepressor binding, % at 3.98 µM | actives 0.35% (n = 360,000);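 active means inhibition above the mean of all tested compounds plus 3 SD, cut at about 70% in these data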;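 further: 0% = DMSO with NR2E3 transfected cells and 100% = cells lacking NR2E3 construct; higher means lower luciferase signal from less NR2E3 corepressor binding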
VLA-4 inh = inhibition in a human VLA-4 binding assay; P13612; VLA-4 expressing cells, ligand binding flow cytometry; inhibition, % (about 7 µM as worked out from the volumes in the protocol); actives 0.2% (n = 330,000); in the data active means inhibition above about 50%
Rev-erbA mod = modulates human Rev-erb alpha binding to DNA; actives 0.79% (n = 370,000); P20393; Rev-erbα–FITC-DNA binding, fluorescence polarization, 90 min; activity, % at 10 µM;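 active means activity above about 14%, limit read from the data; passing the limit was not always enough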;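 further: 0% = DMSO wells with 35 nM protein and 100% = DMSO wells with 750 nM protein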
Target sequence (P20393 whole entry, looked up): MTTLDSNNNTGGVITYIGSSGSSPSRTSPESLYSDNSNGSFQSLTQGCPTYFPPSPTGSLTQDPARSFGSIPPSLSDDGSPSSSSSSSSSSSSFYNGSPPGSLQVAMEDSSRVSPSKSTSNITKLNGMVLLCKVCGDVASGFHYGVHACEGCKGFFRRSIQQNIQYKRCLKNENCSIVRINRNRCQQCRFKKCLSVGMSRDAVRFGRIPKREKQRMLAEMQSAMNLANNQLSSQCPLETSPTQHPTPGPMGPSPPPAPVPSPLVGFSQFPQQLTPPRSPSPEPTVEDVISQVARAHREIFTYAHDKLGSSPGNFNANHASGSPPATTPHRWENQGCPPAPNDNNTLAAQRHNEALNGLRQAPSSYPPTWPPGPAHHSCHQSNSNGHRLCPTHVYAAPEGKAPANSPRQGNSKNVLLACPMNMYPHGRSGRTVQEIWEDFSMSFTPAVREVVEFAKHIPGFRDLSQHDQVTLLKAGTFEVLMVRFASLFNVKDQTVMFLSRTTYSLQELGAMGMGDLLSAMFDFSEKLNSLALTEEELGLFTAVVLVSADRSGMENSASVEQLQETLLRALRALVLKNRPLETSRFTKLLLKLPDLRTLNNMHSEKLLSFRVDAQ
NR2E3 ag-2 = NR2E3 (human) agonism; inhibition of corepressor binding, % at 4.78 µM; actives 0.12% (n = 320,000); GST-NR2E3/biotin-RetCOR TR-FRET, 1536-well; Q9Y5X4;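 active means percent inhibition above the cutoff of mean plus 3 SD of all tested compounds, set per screening campaign, cut at about 20% in these data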;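 further: 0% = DMSO wells and 100% = biotin wells as full block of FRET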
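Assay system: NR2E3–RetCOR corepressor complex. Quantity: 1.35 nM GST-NR2E3. Buffer or medium: pH 7.5 Tris-based buffer. Reagent: biotinylated RetCOR corepressor at 7 nM final. Schedule: 5 h at 4 °C. Detection: TR-FRET, emission read at 617 and 671 nm. Replicates: one well per compound, singlicate testing.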
PG9 Ab binder = small molecules binding HIV-1 gp120 antibody PG9. TR-FRET gp120-PG9 antibody binding. actives 0.43% (n = 360,000). inhibition, % at 6.7 µM. AID 624416; in the data active means inhibition above about 8.5%
The depositor's hits bear a star. An excerpt weighted towards active compounds, which were near 1.6% of everything screened.

How did CS(=O)(=O)NNC(=O)C1Cc2c(ccc3ccccc23)O1 (centres undefined) do in these assays?
NR2E3 ag-1: -13.2; VLA-4 inh: 0.2; Rev-erbA mod: -3.6; NR2E3 ag-2: -3.7; PG9 Ab binder: -1.0

What do the screens show for `Cc1ccnc(SCc2cc(=O)c(OC(=O)c3ccc([N+](=O)[O-])cc3)co2)n1`?
Rev-erbA mod: -9.2

Results for C(=C\c1ccccc1)/CN1CCN(c2ncnc3c2oc2ccccc23)CC1 ?
NR2E3 ag-1: 97.8*; VLA-4 inh: -1.5; Rev-erbA mod: 3.3; NR2E3 ag-2: 1.4; PG9 Ab binder: 1.9

Results for O=C(N/N=C/c1cc2c(cc1Br)OCO2)c1c[nH]c2ccccc12 ?
NR2E3 ag-1: -37.1; VLA-4 inh: 50.3*; Rev-erbA mod: -3.2; NR2E3 ag-2: -21.5; PG9 Ab binder: -2.1

Results for CSc1nc(C)c2c(n1)N(c1ccc(F)cc1)CC2 ?
NR2E3 ag-1: -16.4; VLA-4 inh: 18.5; Rev-erbA mod: 16.1; NR2E3 ag-2: 0.2; PG9 Ab binder: 10.3*

Results for CCOC(=O)c1cc2sccc2n1CC(=O)Nc1ccc(OC)c(OC)c1 ?
NR2E3 ag-1: -14.1; VLA-4 inh: 2.8; Rev-erbA mod: 3.3; NR2E3 ag-2: 1.8; PG9 Ab binder: -0.2

How did CN1CCN(c2ccc(-c3ccc4ccccc4n3)cc2)CC1 do in these assays?
NR2E3 ag-1: 86.8*; Rev-erbA mod: -0.8; PG9 Ab binder: 1.2

Results for N#Cc1cc2c(nc1SCC(=O)Nc1nccs1)CCCCC2 ?
NR2E3 ag-1: -131.2; VLA-4 inh: 0.1; Rev-erbA mod: 22.9; NR2E3 ag-2: 15.3; PG9 Ab binder: 37.0*

Results for COC(=O)[C@]12C[C@H](CC(=O)N3CCC(c4ccccc4)CC3)C(=O)N(Cc3ccco3)C1=C[C@H](C1CCCC1)O[C@@H]2C ?
Rev-erbA mod: 3.7

How did C#C[C@]1(O)CCC2C3CCc4cc(OC5CCCC5)ccc4C3CC[C@@]21C (some centres undefined) do in these assays?
Rev-erbA mod: 2.6

How did CN(C)S(=O)(=O)c1ccc(NC(=O)COC(=O)CC2CC3CCC2C3)cc1 (centres undefined) do in these assays?
NR2E3 ag-1: 7.9; VLA-4 inh: 13.2; Rev-erbA mod: 3.4; NR2E3 ag-2: 1.1; PG9 Ab binder: 0.2

Results for COc1ccccc1NS(=O)(=O)c1ccc2oc(N)nc2c1 ?
NR2E3 ag-1: -37.3; VLA-4 inh: 8.5; Rev-erbA mod: -4.1; NR2E3 ag-2: 2.5; PG9 Ab binder: -0.7

How did O=C(Nc1ccc(-c2nc3ncccc3o2)cc1)c1ccc(Br)o1 do in these assays?
NR2E3 ag-1: -34.0; VLA-4 inh: -11.9; Rev-erbA mod: 22.4; NR2E3 ag-2: -231.6; PG9 Ab binder: 41.2*

Results for CCNC(=O)c1cc2c(=O)n3cccc(C)c3nc2n(Cc2ccc(C)cc2)c1=N ?
NR2E3 ag-1: -8.5; VLA-4 inh: 3.4; Rev-erbA mod: -0.5; NR2E3 ag-2: 2.1; PG9 Ab binder: 0.5

What do the screens show for `COC(=O)[C@H]1C[C@@]2(n3ccc4ccccc43)c3ccccc3N(S(=O)(=O)c3ccccc3)[C@H]2N1C(=O)CNC1CCCCC1`?
Rev-erbA mod: 3.7

Results for CCCCn1c(NC(=O)c2ccccc2Cl)c(C#N)c2nc3ccccc3nc21 ?
NR2E3 ag-1: 95.6*; VLA-4 inh: -21.0; NR2E3 ag-2: 18.7; PG9 Ab binder: 5.8

How did COc1cc(/C=C2/SC(=S)NC2=O)ccc1OS(=O)(=O)c1ccc(C)cc1 do in these assays?
NR2E3 ag-1: 76.7*; VLA-4 inh: 1.6; NR2E3 ag-2: -2.7

What do the screens show for `COC(=O)[C@]12C[C@H](CC(=O)N3CCSCC3)C(=O)N(CCC3=CCCCC3)C1=C[C@H](COCc1ccccc1)O[C@@H]2C`?
Rev-erbA mod: 2.5; PG9 Ab binder: -0.7

Results for CCOc1ccc(-c2ccc(SCc3ccccn3)nn2)cc1 ?
NR2E3 ag-1: -55.8; VLA-4 inh: 60.8*; Rev-erbA mod: 5.4; NR2E3 ag-2: -1.4; PG9 Ab binder: 1.0

Results for Cc1ccc(NC(=O)OCc2cccs2)cc1 ?
VLA-4 inh: 56.7*; NR2E3 ag-2: 0.1

What do the screens show for `O=C(O)C1=CC(=C(c2ccc(O)c(C(=O)O)c2)c2ccc(O)c(C(=O)O)c2)C=CC1=O`?
VLA-4 inh: 7.0; NR2E3 ag-2: 30.4*

Results for O=C(CCC(=O)OCC(=O)c1ccc(-c2ccccc2)cc1)Nc1cccc(Cl)c1 ?
NR2E3 ag-1: 6.2; VLA-4 inh: 29.3; Rev-erbA mod: 4.6; NR2E3 ag-2: 1.6; PG9 Ab binder: 9.0*

How did COc1ccccc1S(=O)(=O)N(C)C[C@H]1Oc2ncc(Br)cc2C(=O)N([C@H](C)CO)C[C@H]1C do in these assays?
NR2E3 ag-1: -0.6; Rev-erbA mod: 0.0; PG9 Ab binder: -0.5

How did N#Cc1cc2c(nc1SCC(=O)Nc1sc3c(c1C#N)CCC3)CCCCCC2 do in these assays?
NR2E3 ag-1: -3.9; VLA-4 inh: 10.6; Rev-erbA mod: 10.9; NR2E3 ag-2: -2.3; PG9 Ab binder: 0.7

How did CCOC(=O)CNC(=O)CSc1nnc(-c2ccc(C(C)(C)C)cc2)n1-c1ccc(Cl)cc1 do in these assays?
Rev-erbA mod: 3.9

What do the screens show for `Cc1ccc(S(=O)(=O)/N=C2/C=C(Sc3ncn[nH]3)C(=O)c3ccccc32)cc1`?
NR2E3 ag-1: 105.8*; VLA-4 inh: 12.3; NR2E3 ag-2: 7.1

What do the screens show for `CC(C)(C)c1ccc(/C=C(\c2nc3ccccc3[nH]2)S(=O)(=O)c2ccccc2)cc1`?
NR2E3 ag-1: 80.9*; VLA-4 inh: 0.1; NR2E3 ag-2: 0.7

Results for CC1(C)C(/C=C/C=C/C=C/C=C2\N(CCCCS(=O)(=O)O)c3ccc4ccccc4c3C2(C)C)=[N+](CCCCS(=O)(=O)[O-])c2ccc3ccccc3c21 ?
NR2E3 ag-1: -27.4; VLA-4 inh: -2.5; NR2E3 ag-2: 27.5*

How did CSc1nc(C)c2c(n1)N(c1ccc(O)cc1)CC2 do in these assays?
NR2E3 ag-1: 27.4; VLA-4 inh: 17.3; Rev-erbA mod: -3.4; NR2E3 ag-2: 0.0; PG9 Ab binder: -2.2

Results for OCCN1CCN(c2nc(-c3ccccc3)c3cc(Br)ccc3n2)CC1 ?
NR2E3 ag-1: -19.3; VLA-4 inh: 15.7; Rev-erbA mod: -1.9; NR2E3 ag-2: 2.7; PG9 Ab binder: 8.7*

What do the screens show for `CC1(C)S[C@@H]2[C@@H](N3C(=O)[C@@H](c4ccccc4)NC3(C)C)C(=O)N2[C@H]1C(=O)O`?
Rev-erbA mod: -6.4

What do the screens show for `N#Cc1c(NC(=O)c2ccccc2Cl)n(Cc2ccccc2)c2nc3ccccc3nc12`?
NR2E3 ag-1: 87.0*; VLA-4 inh: 30.1; Rev-erbA mod: 0.6; NR2E3 ag-2: 2.6; PG9 Ab binder: -1.6
